In ChEMBL document CHEMBL5505959, “Identification of 4-amino-2-Pyridones as new potent PCSK9 inhibitors: From phenotypic hit discovery to in vivo tolerability” (Eur J Med Chem, 2024):
Active and inactive are the calls of the source. The calls are words filed in the database; no cut-off is given here.

What was measured:
[1] = Toxicity in C57BL/6 mouse assessed as reduction in ALT plasma level at 40 mg/kg, sc measured after 7 days by ELISA method; format: organism-based; conditions: in vivo, 168 h, time 7 day
How it was run: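 Male C57BL/6J mice, 3 months old, dosed subcutaneously at 40 mg/kg daily for seven days in Transcutol. Killed under isoflurane 6 h after the final dose. Retro-orbital blood taken into EDTA and spun at 3000 rpm, 4 °C, 10 min. Plasma ALT measured by ELISA kit. Mean ± SEM, n = 5–6 per group.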

HepG2 [2] = assay: Induction of LDLR expression in human HepG2 cells by Western blot analysis; format: functional, cell-based
How it was run: (§1)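 HepG2 cells were treated overnight or for 24 h, alone or with simvastatin 40 μM. Lysates (1 % NP-40, 150 mM NaCl, 50 mM Tris-HCl pH 7.5) were loaded at 25 µg protein on 4–20 % SDS-PAGE. Blots were probed for proPCSK9, mature PCSK9 and LDLR, and densitometry was normalized to β-actin or GAPDH. Mean ± SD of three independent experiments.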

HepG2 [3] = assay: Downregulation of mature PCSK9 level in human HepG2 cells by Western blot analysis; format: functional, cell-based; how it was run: as §1
HepG2 [4] = assay: Downregulation of proPCSK9 level in human HepG2 cells by Western blot analysis; format: functional, cell-based; how it was run: as §1
HepG2 [5] = assay: Cytotoxicity against human HepG2 cells assessed as reduction in cell viability at 5 uM measured after 24 hrs by SRB assay relative to control; format: functional
How it was run: (§2)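 HepG2 seeded 8000 cells/well in complete MEM; next day medium replaced with 0.4 % FBS medium containing compound or DMSO control. Viability was read by sulforhodamine B assay after 24 h, with absorbance at 570 nm. Dose-response series used 6.25, 12.5, 25, 50 or 100 μM; newer analogues were tested at a fixed 5 μM. Data are mean ± SD of three independent experiments.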

HepG2 [6] = assay: Downregulation of PCSK9 protein level in human HepG2 cells at 5 uM by Western blot analysis; format: functional, cell-based; how it was run: as §1
HepG2 [7] = assay: Downregulation of PCSK9 mRNA level in human HepG2 cells at 6 to 25 uM by qRT-PCR analysis; format: functional, cell-based; conditions: dose 6-25 µM
How it was run: (§3)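 Total RNA was taken from treated HepG2 cells for RT-qPCR of PCSK9, FAS and HMG-CoA reductase. Cycling was 50 °C 10 min, 95 °C 2 min, then 40 cycles of 95 °C 5 s and 60 °C 10 s. Relative quantification used ΔΔCt against 18S, corrected for primer efficiency. Mean ± SD of three independent experiments.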

HepG2 [8] = assay: Cytotoxicity against human HepG2 cells assessed as reduction in cell viability at 100 uM measured after 24 hrs by SRB assay; format: functional, cell-based; how it was run: as §2
HepG2 [9] = assay: Downregulation of simvastatin induced PCSK9 expression in human HepG2 cells measured after 24 hrs by Western blot analysis; format: functional, cell-based; how it was run: as §1
HepG2 [10] = assay: Downregulation of PCSK9 mRNA level in human HepG2 cells at 25 uM by qRT-PCR analysis; format: functional, cell-based; how it was run: as §3
HepG2 [11] = assay: Cytotoxicity against human HepG2 cells assessed as reduction in cell viability at 25 uM measured after 24 hrs by SRB assay; format: functional, cell-based; how it was run: as §2
HepG2 [12] = assay: Cytotoxicity against human HepG2 cells assessed as reduction in cell viability at 50 to 100 uM measured after 24 hrs by SRB assay; format: functional, cell-based; conditions: dose 50-100 µM; how it was run: as §2
[13] = Induction of LDLR expression in human HepG2 cells by measuring fold increase by Western blot analysis; format: functional; how it was run: as §1
HepG2 [14] = assay: Effect on proPCSK9 expression in human HepG2 cells by Western blot analysis; format: functional, cell-based; how it was run: as §1
HepG2 [15] = assay: Inhibition of simvastatin induced PCSK9 activation in human HepG2 cells at 6.25 to 12.5 uM incubated for 24 hrs by luciferase assay; format: functional, cell-based; conditions: dose 6.25-12.5 µM
How it was run: (§4)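 HepG2 cells were seeded at 8 × 10⁵ per well and transiently transfected with pGL3-PCSK9-D4 (−440 to −94 region), or with SRE- or HNF-mutant constructs. At 48 h post-transfection, cells were treated 24 h with compound or simvastatin 5 μM. Promoter activity was read as luciferase luminescence.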

HepG2 [16] = assay: Inhibition of PCSK9 promotor activity in human HepG2 cells harbouring pGL3-PCSK9-SRE mutant at 6.25 to 12.5 uM incubated for 24 hrs by luciferase assay; format: functional, cell-based; conditions: dose 6.25-12.5 µM; how it was run: as §4
HepG2 [17] = assay: Effect on HMG-CoA reductase mRNA level in human HepG2 cells at 6.25 to 25 uM by qRT-PCR analysis; format: functional, cell-based; conditions: dose 6.25-25 µM; how it was run: as §3
HepG2 [18] = assay: Effect on FAS mRNA level in human HepG2 cells at 6.25 to 25 uM by qRT-PCR analysis; conditions: dose 6.25-25 µM
HepG2 [19] = assay: Downregulation of PCSK9 mRNA level in human HepG2 cells by qRT-PCR analysis; format: functional, cell-based; conditions: dose 6.25-25 µM; how it was run: as §3
HepG2 [20] = assay: Inhibition of PCSK9 promotor activity in human HepG2 cells harbouring pGL3-PCSK9-HNF mutant at 6.25 to 12.5 uM incubated for 24 hrs by luciferase assay; format: functional, cell-based; conditions: dose 6.25-12.5 µM; how it was run: as §4
[21] = Downregulation of proPCSK9 protein expression in human HepG2 cells at 12.5 uM by Western blot analysis relative to control; format: functional; how it was run: as §1
HepG2 [22] = assay: Inhibition of basal PCSK9 activity in human HepG2 cells at 6.25 to 12.5 uM incubated for 24 hrs by luciferase assay; format: functional, cell-based; conditions: dose 6.25-12.5 µM; how it was run: as §4
[23] = Downregulation of simvastatin induced PCSK9 expression in human HepG2 cells at 12.5 uM by Western blot analysis relative to control; format: functional; how it was run: as §1
HepG2 [24] = assay: Downregulation of proPCSK9 protein expression in human HepG2 cells at 6.25 uM by Western blot analysis; format: functional, cell-based; how it was run: as §1
HepG2 [25] = assay: Inhibition of PCSK9 transcription activity in human HepG2 cells harbouring FLAG tagged PCSK9 at 6.25 to 12.5 uM incubated for 24 hrs by luciferase assay; format: functional, cell-based; conditions: dose 6.25-12.5 µM
HepG2 [26] = assay: Downregulation of PCSK9 level in human HepG2 cells at 6.25 to 12.5 uM under conditioned media by ELISA method; format: functional, cell-based; conditions: dose 6.25-12.5 µM
How it was run: (§5)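 Secreted PCSK9 was measured in HepG2 conditioned media with a human PCSK9 DuoSet sandwich ELISA. Media were centrifuged at 15000 rpm for 10 min and diluted before reading absorbance at 450 nm. Values were normalized to HepG2 total protein content. Mean ± SD of three independent experiments.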

[27] = Downregulation of PCSK9 expression in human HepG2 cells at 6.25 to 12.5 uM by Western blot analysis relative to control; format: functional; conditions: dose 6.25-12.5 µM; how it was run: as §1
HepG2 [28] = assay: Effect on HMG-CoA reductase mRNA level in human HepG2 cells at 50 to 100 uM by qRT-PCR analysis; format: functional, cell-based; conditions: dose 50-100 µM; how it was run: as §3
[29] = Downregulation of mature PCSK9 protein expression in human HepG2 cells at 12.5 uM by Western blot analysis relative to control; format: functional; how it was run: as §1
HepG2 [30] = assay: Induction of LDLR expression in human HepG2 cells at 6.25 incubated for 24 hrs in presence of simvastatin by Western blot analysis; format: functional, cell-based; how it was run: as §1
[31] = Downregulation of extracellular PCSK9 level in human HepG2 cells at 6.25 to 12.5 uM under conditioned media by ELISA method relative to control; format: functional; conditions: dose 6.25-12.5 µM; how it was run: as §5
HepG2 [32] = assay: Downregulation of mature PCSK9 protein expression in human HepG2 cells at 6.25 uM by Western blot analysis; format: functional, cell-based; how it was run: as §1
HepG2 [33] = assay: Cytotoxicity against human HepG2 cells assessed as reduction in cell viability at 6 to 100 uM measured after 24 hrs by SRB assay; format: functional, cell-based; conditions: dose 6-100 µM; how it was run: as §2

Cc1cc(C(=O)C2=C(O)C(=O)N(CCCN3CCOCC3)C2c2ccncc2)ccc1OCc1ccccc1 (configuration not stated)
Activity [1]: Non-Toxic

CCCCCNc1cc(C)n(Cc2ccc(OC)cc2)c(=O)c1
Activity (HepG2 [2]): inactive
Activity (HepG2 [3]): Active
Activity (HepG2 [4]): Active

Cc1cc(NCc2ccc(C(F)(F)F)cc2)cc(=O)n1CC(C)C
Activity (HepG2 [5]): >95%

CCCCCn1c(C)cc(NCc2ccc(C(F)(F)F)cc2)cc1=O
Activity (HepG2 [5]): >95%

CCCCCn1c(C)cc(NCc2ccccc2)cc1=O
Activity (HepG2 [5]): >95%

CCCCCNc1cc(C)n(CCCCC)c(=O)c1
Activity (HepG2 [6]): Active
Activity (HepG2 [7]): Active
Activity (HepG2 [8]): Active

Cc1cc(NC2CCCC2)cc(=O)n1Cc1ccc(C(F)(F)F)cc1
Activity (HepG2 [5]): >95%

CCCCCN(C(C)=O)c1cc(C)n(Cc2ccc(C(F)(F)F)cc2)c(=O)c1
Activity (HepG2 [5]): >95%

CC(=O)N(Cc1ccc(C(F)(F)F)cc1)c1cc(C)n(Cc2ccc(C(F)(F)F)cc2)c(=O)c1
Activity (HepG2 [5]): >95%

Cc1cc(NCc2ccc(Cl)cc2)cc(=O)n1CCC(C)C
Activity (HepG2 [5]): >95%

CCCCCNc1cc(C)n(Cc2ccc(C(F)(F)F)cc2)c(=O)c1
Activity (HepG2 [5]): >95%

CCC(C)(C)C(=O)O[C@H]1C[C@@H](C)C=C2C=C[C@H](C)[C@H](CC[C@@H]3C[C@@H](O)CC(=O)O3)[C@H]21
Activity (HepG2 [9]): inactive

Cc1cc(NCCc2ccccc2)cc(=O)n1Cc1ccc(Cl)cc1
Activity (HepG2 [10]): Active
Activity (HepG2 [11]): inactive
Activity (HepG2 [12]): Active

Cc1cc(NCCC(C)C)cc(=O)n1Cc1ccccc1
Activity (HepG2 [5]): >95%

Cc1cc(NCc2ccc(CCC(C)C)cc2)cc(=O)n1Cc1ccc(CCC(C)C)cc1
fold change (FC) [13]: 3
Activity (HepG2 [14]): inactive
Activity (HepG2 [5]): >95%

CCCCCNc1cc(C)n(Cc2ccc(Cl)cc2)c(=O)c1
inhibition (HepG2 [15]): Active
inhibition (HepG2 [16]): inactive
Activity (HepG2 [17]): inactive
Activity (HepG2 [18]): inactive
Activity (HepG2 [19]): Dose-Dependent Effect
inhibition (HepG2 [20]): inactive
Activity [21]: 100%
inhibition (HepG2 [22]): inactive
Activity [23]: 100%
Activity (HepG2 [24]): inactive
inhibition (HepG2 [25]): inactive
Activity (HepG2 [26]): Active
Activity [27]: 65%
Activity (HepG2 [28]): Active
Activity [29]: 100%
Activity (HepG2 [30]): Active
Activity [31]: 35.8%
Activity (HepG2 [32]): inactive

COc1ccc(Cn2c(C)cc(NC3CCCC3)cc2=O)cc1
Activity (HepG2 [5]): >95%

COc1ccc(CNc2cc(C)n(Cc3ccc(OC)c(OC)c3)c(=O)c2)cc1OC
Activity (HepG2 [5]): >95%

CCCCCNc1cc(C)n(Cc2cccc(OC)c2OC)c(=O)c1
Activity (HepG2 [5]): >95%

CCCCCn1c(C)cc(NCc2ccc(Cl)cc2)cc1=O
Activity (HepG2 [6]): Active
Activity (HepG2 [7]): Active
Activity (HepG2 [33]): inactive

Cc1cc(NCc2ccccc2)cc(=O)n1CCC(C)C
Activity (HepG2 [5]): >95%

Cc1cc(NCc2ccc(Cl)cc2)cc(=O)n1Cc1ccc(Cl)cc1
Activity (HepG2 [5]): >95%

CCCCCNc1cc(C)n(Cc2ccccc2)c(=O)c1
Activity (HepG2 [5]): >95%

COc1cccc(CNc2cc(C)n(Cc3cccc(OC)c3OC)c(=O)c2)c1OC
Activity (HepG2 [5]): >95%

COc1ccc(CNc2cc(C)n(Cc3ccc(OC)cc3)c(=O)c2)cc1
Activity (HepG2 [5]): >95%
